Rows were chosen to be rich in hits. Some 2.1% of all compounds tested hit in one or more screens of this group.
Autophagy mod: autophagy modulators in MEF cells, primary screen, imaging, high-content, MEF GFP-LC3; calls only at 10 µM (by protocol); AID 463193, 2010; MEF GFP-LC3 puncta imaging; test concentration mostly 10 µM; 0.98% of 190,000 active;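 active means percentage of spot-positive cells more than 3 SD above its plate mean, without a fluorescence outlier flag or 80% toxicity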;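 further: spot-positive cell cutoff set from DMSO-treated cells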
bCat nuc transl: modulators of beta-catenin nuclear translocation, primary screen, imaging, HeLa cells, immunofluorescence, high-content | nuclear translocation activity, % at 5 µM | 0.3% of 190,000 active | AID 1665, 2009;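 active means nuclear translocation activity above 50% at 5 µM, with a well cell count of 50 or more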;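 further: per-cell ratio of nuclear to cytoplasmic median beta-catenin stain intensity; plate controls were DMSO negative control for no effect and GSK-3 inhibitor IX positive control for full effect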
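Technique: fluorescence imaging of beta-catenin antibody stain plus DAPI / Material: human HeLa cell line / Incubation: compound treatment 24 h, 37°C, 5% CO2 / Read-out basis: % activation of per-cell nuclear versus cytoplasmic median beta-catenin signal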
MT stabilize HCS: microtubule stabilizers in HeLa cells, primary screen, imaging, high-content imaging. % tubulin-high responders, % at 10 µM. 0.83% of 200,000 active. HeLa tubulin immunostaining HCS, 24 h; share of cells brighter than vehicle mean+2SD;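 active means plate Z-score above 3 for both tubulin-high and condensed-nucleus cell shares, with cell loss under 80%, at 10 µM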;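 further: anti alpha tubulin signal scored within the nucleus-defined area of each cell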
Hsp70 activator: Hsp70 transcriptional activators, primary screen, cell-based, HeLa, Hsp70 promoter luciferase, luminescence, 10 µM; HeLa Hsp70 promoter luciferase reporter; scaled: vehicle 0, proteasome-inhibitor control 100%; activation, % at 10 µM; 0.04% of 200,000 active; AID 1203, 2008;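 active means activation above the mean across all tested compounds plus 3 SD, cutoff set per campaign, cut at about 5.5% in these data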;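 further: 100% = MG132 at 30 µM as the positive control and 0% = DMSO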
Dynein cargo inh: inhibitors of GR-EGFP nuclear translocation, primary screen, dynein cargo transport inhibitor project, imaging, high-content, 3617.4 mouse cells; test concentration mostly 20 µM; stimulated with dexamethasone, 1 µM; active compounds read low; z-score, hits read low; 0.47% of 220,000 active; AID 1381, 2008;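 active means plate z-score of nuclear minus cytoplasmic receptor signal below a set negative limit, without overly bright fluorescence or cell loss, cut at about -3.5 in these data, passing the limit was not always enough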;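 further: z-score of nuclear minus cytoplasmic ring GR-EGFP intensity difference per well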
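Also added – dexamethasone, 1.0 µM final · Buffer or medium – tet-free, stripped-serum medium · Schedule – induction 48 h, compound 1 h, agonist 30 min · Detection – formaldehyde fixation, Hoechst nuclear stain, 10x automated fluorescence imaging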
An asterisk follows results filed as active; i = inactive; / = no result given; + = active, no number.

SMILES	Autophagy mod	bCat nuc transl	MT stabilize HCS	Hsp70 activator	Dynein cargo inh
CCOC(=O)c1ccc(N2C(=O)CC(N3CCC(C(N)=O)(N4CCCCC4)CC3)C2=O)cc1 (stereo not drawn)	+	-1	3	-1	-1.5
Cc1ccc(-n2nnnc2-c2ccccc2)cc1	i	2	7	0	0.24
O=C(NC(=S)NC1CCCc2ccccc21)c1ccco1 (stereo not drawn)	+	-1	4	0	-0.023
OCCNc1c2ccccc2nc2c(F)c(F)c(F)c(F)c12	i	56*	2	0	-1.7
C1CCC(C(CC2CCCCN2)C2CCCCC2)CC1 (stereo not drawn)	+	7	35*	0	-2.5
O=C1CC(c2ccccc2)CC(O)=C1C=NCCCN1CCOCC1 (stereo not drawn)	i	53*	1	0	0.77
COC(=O)C(=Cc1ccc(OCc2ccc([N+](=O)[O-])cc2)c(OC)c1)C(=O)OC	i	2	2	0	-0.6
CCOc1ccc(/C=C2/SC(=O)NC2=S)cc1	i	1	3	0	-0.26
CCOC(=O)c1ccccc1NC(=O)Cn1c(-c2nonc2N)nc2ccccc21	i	63*	7	0	1.2
CCCCCCCCCn1c2c(c(=N)c3c1CCC3)CCCC2	i	7	26*	0	1.8
COCCn1c(C(=O)N2CCCC2)cc2c1C[C@H]1CN(C(=O)c3ccccc3)[C@@](Cc3ccc(F)cc3)(C(=O)OC)[C@@H]21	i	/	2	0	-0.53
Nc1ccccc1-c1nnn(CC(=O)N2CCCc3ccccc32)n1	+	-2	3	0	-0.54
COc1ccc([N+](=O)[O-])cc1NC(=O)C(C)OC(=O)c1cccnc1 (stereo not drawn)	i	2	2	0	0.06
CCOC(=O)C1=C(c2ccccc2)O/C(=C(/C#N)C(F)(F)F)S1	+	41	9	1	0.62
CSc1ccccc1C(=O)N1CCc2ccccc2C1	+	-1	2	0	2.3
Cc1ccccc1C(=O)N1CCc2ccccc2C1	i	1	4	0	-1.3
COc1ccc(CC(=O)N2N=C(c3ccncc3)CC2(O)C(F)(F)F)cc1 (stereo not drawn)	i	12	15*	0	-0.65
CN1CCN(NC(=O)c2cc(S(=O)(=O)Nc3ccc(Cl)cc3)ccc2Cl)CC1	/	-1	/	/	1.1
O=C(N/N=C/c1cccc(Oc2ccccc2)c1)c1ccccc1Br	i	4	27*	0	-0.79
O=C(NCc1ccco1)c1cnn2cccnc12	i	1	5	0	2.4
OCCNCC(O)Cn1c2ccccc2c2ccccc21 (stereo not drawn)	+	4	6	0	1.2
CNc1cc(-n2nc(C)cc2-c2ccccc2)ncn1	i	0	1	0	-0.54
COc1ccccc1N=C1SC(C(=O)Nc2cccc(Cl)c2Cl)C(N)=C1C(N)=O (stereo not drawn)	/	62*	/	/	-0.44
CN(CCc1cn[nH]c1)Cc1nc(Cc2ccccc2)no1	i	0	5	0	1.1
C/C(=N\NC(=O)CC1N=C(Cc2ccccc2)NNC1=O)c1ccc(Br)cc1 (stereo not drawn)	/	0	/	/	-0.029
SMILES	Autophagy mod	bCat nuc transl	MT stabilize HCS	Hsp70 activator	Dynein cargo inh
Cc1ccc2c(c1)-c1c(ssc1=S)C(C)(C)N2C(=O)c1ccco1	i	-2	37*	0	0.65
O=C1c2ccccc2OC2(C=Cc3ccccc3O2)N1Cc1ccccc1 (stereo not drawn)	i	48	42*	0	-1.6
Cc1c(C(=O)NCC2COc3ccccc3O2)oc2ccc(S(=O)(=O)N3CCOCC3)cc12 (stereo not drawn)	i	-1	3	0	0.64
O=S(=O)(NCc1c(Cl)cccc1Oc1ccccc1)c1ccc(F)cc1	/	-1	/	/	0.17
C=CCC(CC(O)COCCC)C(=O)NNC(=S)Nc1ccccc1 (stereo not drawn)	/	0	/	/	0.63
CCOc1ccc(N=C2NC(=O)S/C2=C\c2ccc(N(C)C)cc2)cc1	+	-1	17	0	-0.46
COc1ccccc1[C@@H]1C(c2cccc(C)c2)=NN(c2ccccc2)[C@H]1C(=O)N1CCOC1=O	i	/	3	0	-0.91
CC(C)(C)C(=O)N1CCC(O)(CS(=O)(=O)c2ccc(Cl)c(Cl)c2)CC1	i	0	2	0	-0.38
O=C(Cc1cccs1)N1CCN=C1SCc1ccccc1Cl	i	-4	4	0	-1.3
O=C(CSc1ncc(-c2ccccc2)nn1)NCc1ccco1	i	/	3	0	-0.02
CCOc1ccc(C2=Nn3c(nnc3-c3ccccc3OC)SC2)cc1	i	46	19*	0	-0.55
O=C1NC2(CCN(Cc3ccccc3)CC2)Oc2ccccc21	i	-1	4	0	1.2
CC(=O)Oc1ccc(-c2ccc(C(=O)Nc3cccc(S(=O)(=O)N4CCOCC4)c3)cc2)cc1	i	0	10	0	-0.18
O=C(O)Cc1ccc(-n2cccc2)cc1	i	-1	3	0	-1.3
c1ccc(C(c2ccccc2)c2noc(CN3CCN(CC4CC4)CC3)n2)cc1	i	2	3	0	-0.36
Cc1cc(O)c(-c2cc(O)c(C)cc2O)cc1O	/	-4	/	/	-6*
Cn1ncc(N=Cc2ccc([N+](=O)[O-])cc2)c1C(=O)Nc1ccccc1	i	0	3	0	-0.94
CCO[C@@H]1OC(C(=O)NCc2ccccc2)=C[C@H](C2CCCCC2)[C@H]1CCCO	i	-1	1	0	-0.19
CCn1nc(C)c(CN2CCc3c([nH]c4ccccc34)C2c2ccc(F)c(OC)c2)c1C (stereo not drawn)	i	3	3	0	-0.94
Cc1ccc(Nc2nc(NCCCN3CCOCC3)nc(N)c2[N+](=O)[O-])cc1	+	2	3	0	2
CCOc1cccc(-c2nnc3sc(-c4cc(OC)c(OC)c(OC)c4)nn23)c1	i	-3	3	0	-0.019
Cc1ccc(C)c(Sc2ccc(NC(=O)CCl)cc2)c1	i	1	2	0	-4.2*
S=C1NC[C@H](CC2CCCCC2)N1CC1CCCCC1	i	-1	2	0	-0.89
CCCC/C(O)=C1\C(=O)CC(C)(C)CC1=Nc1ccccc1OC	i	-2	3	0	0.018
COc1ccc(N(C)C(=O)c2oc(=O)c3ccccc3c2-c2ccc(C)cc2)c(OC)c1	/	2	/	/	0.92
COc1ccc(-c2ccc3c(N)c(C(=O)c4ccc(OC)c(OC)c4)sc3n2)cc1	+	/	3	0	0.11
CCOC(=O)Cn1nc(C)cc1NC(=O)c1cccnc1	i	1	2	0	0.96
